Consider 18 compounds from ChEMBL document CHEMBL4316637, “Highly Modified Lanostane Triterpenes from Fruiting Bodies of the Basidiomycete Tomophagus sp” (J Nat Prod, 2019).

In brackets after ≈: the same amount, converted by molar mass.

For one assay, the system named is Plasmodium falciparum. In words: Antimalarial activity against Plasmodium falciparum K1 infected in human type A+ erythrocytes incubated for 24 hrs followed by [G-3H]-hypoxanthine incorporation and measured after 18 hrs by liquid scintillation counting method. In kind it is functional, organism-based.
Settings: not given
The essentials:
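P. falciparum K1 (multidrug-resistant strain), tested in duplicate with the microculture radioisotope technique; IC50 derived.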
Compound `CC(=O)O[C@@H]1C[C@H]([C@H](C)[C@H]2OC(=O)C(C)=C[C@@H]2O)[C@@]2(C)CCC3=C(CC[C@@H]4C(=C3)C=CC(=O)OC4(C)C)[C@]12C` came in with a concentration for half-maximal inhibition (IC50) of 7 µM.

The compound `CC(=O)O[C@@H]1C[C@H]([C@H](C)[C@@H]2CC=C(C)C(=O)O2)[C@@]2(C)CC(=O)C3=C(CC[C@@H]4C(=C3)C=CC(=O)OC4(C)C)[C@]12C` had an IC50 of 10 µM.

`C[C@H]1[C@@H](O)O[C@@H]2O[C@@]3(C)CC[C@H]4[C@H](C)CC[C@@H]1[C@@]24OO3` [ARTENIMOL] had an IC50 of 0.0028 µM.

As to `CC(=O)O[C@@H]1C[C@H]([C@H](C)[C@H]2OC(=O)C(C)=C[C@@H]2O)[C@@]2(C)CC(=O)C3=C(CC[C@@H]4C(=C3)C=CC(=O)OC4(C)C)[C@]12C`, the IC50 was > 18 µM.

As to `COC(=O)CC[C@]1(COC(C)=O)C2=C(CC[C@H]1C(C)(C)O)[C@]1(C)CC[C@H]([C@H](C)[C@@H]3CC=C(C)C(=O)O3)[C@@]1(C)CC2`, the IC50 turned out to be 15 µM.

Take `CC(=O)OC[C@]12CC[C@H](O)C(C)(C)[C@@H]1CCC1=C2CC[C@]2(C)[C@@H]([C@H](C)[C@@H]3CC=C(C)C(=O)O3)CC[C@@]12C`: the IC50 is > 20 µM.

For the compound `CC1=CC[C@@]2(OC1=O)O[C@H]1O[C@H]3C[C@@]14[C@H](CC[C@@]4(C)C1=C3C=C3C=CC(=O)OC(C)(C)[C@@H]3CC1)[C@@H]2C`, the IC50 was > 20 µM.

In the case of `CC(=O)O[C@@H]1C[C@H]([C@H](C)[C@@H]2CC=C(C)C(=O)O2)[C@@]2(C)CCC3=C(CC[C@]4(C(C)(C)O)OC(=O)C=CC4=C3)[C@]12C`, the IC50 is > 19 µM.

`CC1=C[C@H](O)[C@@H]([C@@H](C)[C@H]2CC[C@@]3(C)C4=C(CC[C@]23C)[C@@]2(C)CC[C@H](O)C(C)(C)[C@@H]2CC4)OC1=O`: the IC50 is > 21 µM.

`CC(=O)O[C@@H]1C[C@H]([C@H](C)[C@@H]2CC=C(C)C(=O)O2)[C@@]2(C)CCC3=C(CC[C@@H]4C(=CCC(=O)OC4(C)C)C3)[C@]12C`: the IC50 is 12 µM.

`CC(=O)O[C@@H]1C[C@H]([C@H](C)[C@@H]2CC=C(C)C(=O)O2)[C@@]2(C)C[C@H](O)C3=C(CC[C@@H]4C(=C3)C=CC(=O)OC4(C)C)[C@]12C`: the IC50 is > 19 µM.

In turn, `CC1=CC[C@@H]([C@@H](C)[C@H]2CC[C@@]3(C)C4=CC[C@H]5C(C)(C)OC[C@@]5(CCC(=O)O)C4=CC[C@]23C)OC1=O` yielded an IC50 of 5.1 µM.

In turn, `CC1=CC[C@@H]([C@@H](C)[C@H]2C[C@@H](O)[C@@]3(C)C4=C(C=C5C=CC(=O)OC(C)(C)[C@@H]5CC4)CC[C@]23C)OC1=O` registered an IC50 of 12 µM.

As to `CC1=CC[C@@H]([C@@H](C)[C@H]2C[C@@H](O)[C@@]3(C)C4=C(C=C5C=CC(=O)O[C@@]5(C(C)(C)O)CC4)CC[C@]23C)OC1=O`, the IC50 was > 20 µM.

As for `CC1=CC[C@@H]([C@@H](C)[C@H]2CC[C@@]3(C)C4=C(CC[C@]23C)[C@@]2(CO)CC[C@H](O)C(C)(C)[C@@H]2CC4)OC1=O`, the IC50 is > 21 µM.

With `CC(=O)OC(C)(C)[C@@H]1CC=C2C(=CC[C@]3(C)[C@@H]([C@H](C)[C@@H]4CC=C(C)C(=O)O4)CC[C@@]23C)[C@@]12CCC(=O)OC2`, the IC50 was found to be 7.7 µM.

The subject of a further assay is Mycobacterium tuberculosis. In words: Antitubercular activity against Mycobacterium tuberculosis H37Ra by GFP based microplate assay. Format: functional.
Settings: not given
In a few lines: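 Whole-cell assay on M. tuberculosis H37Ra growth, read by green fluorescent protein signal in microplates; activity given as MIC in μg/mL.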
With `CC(=O)O[C@@H]1C[C@H]([C@H](C)[C@H]2OC(=O)C(C)=C[C@@H]2O)[C@@]2(C)CCC3=C(CC[C@@H]4C(=C3)C=CC(=O)OC4(C)C)[C@]12C`, the minimal inhibitory concentration (MIC) came out at 50 µg/mL (≈ 92.8 µM).

On to `CC(=O)O[C@@H]1C[C@H]([C@H](C)[C@@H]2CC=C(C)C(=O)O2)[C@@]2(C)CC(=O)C3=C(CC[C@@H]4C(=C3)C=CC(=O)OC4(C)C)[C@]12C`, for which it took 50 µg/mL (≈ 93.2 µM) to inhibit growth (MIC).

For the compound `CC(=O)O[C@@H]1C[C@H]([C@H](C)[C@H]2OC(=O)C(C)=C[C@@H]2O)[C@@]2(C)CC(=O)C3=C(CC[C@@H]4C(=C3)C=CC(=O)OC4(C)C)[C@]12C`, the MIC is > 50 µg/mL.

As to `COC(=O)CC[C@]1(COC(C)=O)C2=C(CC[C@H]1C(C)(C)O)[C@]1(C)CC[C@H]([C@H](C)[C@@H]3CC=C(C)C(=O)O3)[C@@]1(C)CC2`, the MIC came out at 12.5 µg/mL (≈ 22.4 µM).

Regarding `CC(=O)OC[C@]12CC[C@H](O)C(C)(C)[C@@H]1CCC1=C2CC[C@]2(C)[C@@H]([C@H](C)[C@@H]3CC=C(C)C(=O)O3)CC[C@@]12C`, the MIC is > 50 µg/mL.

As for `CC1=CC[C@@]2(OC1=O)O[C@H]1O[C@H]3C[C@@]14[C@H](CC[C@@]4(C)C1=C3C=C3C=CC(=O)OC(C)(C)[C@@H]3CC1)[C@@H]2C`, the MIC was > 50 µg/mL.

For `CC(=O)O[C@@H]1C[C@H]([C@H](C)[C@@H]2CC=C(C)C(=O)O2)[C@@]2(C)CCC3=C(CC[C@]4(C(C)(C)O)OC(=O)C=CC4=C3)[C@]12C`, the minimal inhibitory concentration (MIC) is > 50 µg/mL.

For the compound `CC1=C[C@H](O)[C@@H]([C@@H](C)[C@H]2CC[C@@]3(C)C4=C(CC[C@]23C)[C@@]2(C)CC[C@H](O)C(C)(C)[C@@H]2CC4)OC1=O`, the MIC is > 50 µg/mL.

In the case of `CC(=O)O[C@@H]1C[C@H]([C@H](C)[C@@H]2CC=C(C)C(=O)O2)[C@@]2(C)CCC3=C(CC[C@@H]4C(=CCC(=O)OC4(C)C)C3)[C@]12C`, the MIC is > 50 µg/mL.

In the case of `CC(=O)O[C@@H]1C[C@H]([C@H](C)[C@@H]2CC=C(C)C(=O)O2)[C@@]2(C)C[C@H](O)C3=C(CC[C@@H]4C(=C3)C=CC(=O)OC4(C)C)[C@]12C`, the MIC is > 50 µg/mL.

As for `CC1=CC[C@@H]([C@@H](C)[C@H]2CC[C@@]3(C)C4=CC[C@H]5C(C)(C)OC[C@@]5(CCC(=O)O)C4=CC[C@]23C)OC1=O`, the MIC is > 50 µg/mL.

The compound `CC1=CC[C@@H]([C@@H](C)[C@H]2C[C@@H](O)[C@@]3(C)C4=C(C=C5C=CC(=O)OC(C)(C)[C@@H]5CC4)CC[C@]23C)OC1=O` registered an MIC of 50 µg/mL (≈ 104 µM).

On to `CC1=CC[C@@H]([C@@H](C)[C@H]2C[C@@H](O)[C@@]3(C)C4=C(C=C5C=CC(=O)O[C@@]5(C(C)(C)O)CC4)CC[C@]23C)OC1=O`, for which the MIC is > 50 µg/mL.

Turning to `CC1=CC[C@@H]([C@@H](C)[C@H]2CC[C@@]3(C)C4=C(CC[C@]23C)[C@@]2(CO)CC[C@H](O)C(C)(C)[C@@H]2CC4)OC1=O`, the MIC is > 50 µg/mL.

For `CC(=O)OC(C)(C)[C@@H]1CC=C2C(=CC[C@]3(C)[C@@H]([C@H](C)[C@@H]4CC=C(C)C(=O)O4)CC[C@@]23C)[C@@]12CCC(=O)OC2`, it took 50 µg/mL (≈ 95.3 µM) to inhibit growth (MIC).

Compound `NNC(=O)c1ccncc1` [ISONIAZID] registered an MIC of 0.047 µg/mL (≈ 0.343 µM).

In another assay the test system is Vero. In words: Cytotoxicity against African green monkey Vero cells by GFP based microplate assay. Format: cell-based. As to conditions: Chlorocebus sabaeus. The essentials: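 Vero cells (nonmalignant African green monkey kidney […]) tested with a green fluorescent protein microplate assay.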
Take `Cc1c2ccncc2c(C)c2c1[nH]c1ccccc12` [ELLIPTECINE]: the IC50 is 3.1 µM.

On to `CC(=O)O[C@@H]1C[C@H]([C@H](C)[C@H]2OC(=O)C(C)=C[C@@H]2O)[C@@]2(C)CCC3=C(CC[C@@H]4C(=C3)C=CC(=O)OC4(C)C)[C@]12C`, for which the IC50 worked out at 22 µM.

`CC(=O)O[C@@H]1C[C@H]([C@H](C)[C@@H]2CC=C(C)C(=O)O2)[C@@]2(C)CC(=O)C3=C(CC[C@@H]4C(=C3)C=CC(=O)OC4(C)C)[C@]12C` registered an IC50 of 92 µM.

Take `CC(=O)O[C@@H]1C[C@H]([C@H](C)[C@H]2OC(=O)C(C)=C[C@@H]2O)[C@@]2(C)CC(=O)C3=C(CC[C@@H]4C(=C3)C=CC(=O)OC4(C)C)[C@]12C`: the IC50 is > 90 µM.

Take `COC(=O)CC[C@]1(COC(C)=O)C2=C(CC[C@H]1C(C)(C)O)[C@]1(C)CC[C@H]([C@H](C)[C@@H]3CC=C(C)C(=O)O3)[C@@]1(C)CC2`: the IC50 came out at 11 µM.

In the case of `CC(=O)OC[C@]12CC[C@H](O)C(C)(C)[C@@H]1CCC1=C2CC[C@]2(C)[C@@H]([C@H](C)[C@@H]3CC=C(C)C(=O)O3)CC[C@@]12C`, the IC50 was > 98 µM.

Take `CC1=CC[C@@]2(OC1=O)O[C@H]1O[C@H]3C[C@@]14[C@H](CC[C@@]4(C)C1=C3C=C3C=CC(=O)OC(C)(C)[C@@H]3CC1)[C@@H]2C`: the IC50 is > 102 µM.

Compound `CC(=O)O[C@@H]1C[C@H]([C@H](C)[C@@H]2CC=C(C)C(=O)O2)[C@@]2(C)CCC3=C(CC[C@]4(C(C)(C)O)OC(=O)C=CC4=C3)[C@]12C` gave an IC50 of 33 µM.

As for `CC1=C[C@H](O)[C@@H]([C@@H](C)[C@H]2CC[C@@]3(C)C4=C(CC[C@]23C)[C@@]2(C)CC[C@H](O)C(C)(C)[C@@H]2CC4)OC1=O`, the IC50 came to 36 µM.

Turning to `CC(=O)O[C@@H]1C[C@H]([C@H](C)[C@@H]2CC=C(C)C(=O)O2)[C@@]2(C)CCC3=C(CC[C@@H]4C(=CCC(=O)OC4(C)C)C3)[C@]12C`, it took 94 µM to reach half-maximal inhibition (IC50).

Compound `CC(=O)O[C@@H]1C[C@H]([C@H](C)[C@@H]2CC=C(C)C(=O)O2)[C@@]2(C)C[C@H](O)C3=C(CC[C@@H]4C(=C3)C=CC(=O)OC4(C)C)[C@]12C` registered an IC50 of 34 µM.

Consider `CC1=CC[C@@H]([C@@H](C)[C@H]2CC[C@@]3(C)C4=CC[C@H]5C(C)(C)OC[C@@]5(CCC(=O)O)C4=CC[C@]23C)OC1=O`, for which the IC50 is > 104 µM.

Turning to `CC1=CC[C@@H]([C@@H](C)[C@H]2C[C@@H](O)[C@@]3(C)C4=C(C=C5C=CC(=O)OC(C)(C)[C@@H]5CC4)CC[C@]23C)OC1=O`, the IC50 turned out to be 42 µM.

Take `CC1=CC[C@@H]([C@@H](C)[C@H]2C[C@@H](O)[C@@]3(C)C4=C(C=C5C=CC(=O)O[C@@]5(C(C)(C)O)CC4)CC[C@]23C)OC1=O`: the IC50 is > 101 µM.

In the case of `CC1=CC[C@@H]([C@@H](C)[C@H]2CC[C@@]3(C)C4=C(CC[C@]23C)[C@@]2(CO)CC[C@H](O)C(C)(C)[C@@H]2CC4)OC1=O`, the IC50 was > 106 µM.

In turn, `CC(=O)OC(C)(C)[C@@H]1CC=C2C(=CC[C@]3(C)[C@@H]([C@H](C)[C@@H]4CC=C(C)C(=O)O4)CC[C@@]23C)[C@@]12CCC(=O)OC2` registered a half-maximal inhibitory concentration (IC50) of 38 µM.
